Measurements: ChEMBL document CHEMBL2331220, “Benzimidazole clubbed with triazolo-thiadiazoles and triazolo-thiadiazines: new anticancer agents” (2013)

How the values were obtained:
Type in all cases: functional
[1] = system: MCF7; assay: Cytotoxicity against human MCF7 cells after 48 hrs by SRB assay; conditions: MCF7, 48 h
How it was run: (§1)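 NCI 60-line five-dose screen. Cells were preincubated 24 h at 37 °C under 5% CO2 and 100% humidity, and time-zero plates were TCA-fixed when compound was added. Five 10-fold concentrations (0.01–100) were tested for 48 h. Cells were fixed with cold TCA (final 10%, 60 min, 4 °C), stained with 0.4% SRB for 10 min, and read at 515 nm. GI50, TGI and LC50 came from growth-percentage formulas, with out-of-range values given as > or <.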

[2] = system: OVCAR-5; assay: Cytotoxicity against human OVCAR5 cells after 48 hrs by SRB assay; conditions: OVCAR-5, 48 h; how it was run: as §1
[3] = system: SK-MEL-28; assay: Cytotoxicity against human SK-MEL-28 cells after 48 hrs by SRB assay; conditions: SK-MEL-28, 48 h; how it was run: as §1
[4] = system: SF-539; assay: Cytotoxicity against human SF539 cells after 48 hrs by SRB assay; conditions: SF-539, 48 h; how it was run: as §1
[5] = system: KM12; assay: Cytotoxicity against human KM12 cells after 48 hrs by SRB assay; conditions: KM12, 48 h; how it was run: as §1
[6] = system: HT-29; assay: Cytotoxicity against human HT-29 cells after 48 hrs by SRB assay; conditions: HT-29, 48 h; how it was run: as §1
[7] = read-out: LC50 (the source's name)
[8] = read-out: pLC50 (the source's name) (converted)

## O=C(CCc1nnc2sc(-c3ccc(Cl)cc3Cl)nn12)c1nc2ccccc2[nH]1
[1]; read-out: GI50
  GI50: 355 nM
[1]; read-out: LC50
  LC50: 5.97 µM
[1]; read-out: TGI
  TGI: 1500 nM
[1]; read-out: pGI50 (converted)
  GI50: 355 nM
[1]; read-out: pLC50 (converted)
  LC50: 6.03 µM
[1]; read-out: pTGI (converted)
  TGI: 1510 nM
[2]; read-out: GI50
  GI50: 1880 nM
[2]; [7]
  CC50: 8.39 µM
[2]; read-out: TGI
  TGI: 3.98 µM
[2]; read-out: pGI50 (converted)
  GI50: 1910 nM
[2]; [8]
  CC50: 8.32 µM
[2]; read-out: pTGI (converted)
  TGI: 3.98 µM
[3]; read-out: GI50
  GI50: 474 nM
[3]; [7]
  CC50: 4.24 µM
[3]; read-out: TGI
  TGI: 1670 nM
[3]; read-out: pGI50 (converted)
  GI50: 479 nM
[3]; [8]
  CC50: 4.27 µM
[3]; read-out: pTGI (converted)
  TGI: 1660 nM
[4]; read-out: GI50
  GI50: 2170 nM
[4]; [7]
  CC50: 22.8 µM
[4]; read-out: TGI
  TGI: 4.86 µM
[4]; read-out: pGI50 (converted)
  GI50: 2190 nM
[4]; [8]
  CC50: 22.9 µM
[4]; read-out: pTGI (converted)
  TGI: 4.9 µM
[5]; read-out: GI50
  GI50: 1160 nM
[5]; [7]
  CC50: 7.7 µM
[5]; read-out: TGI
  TGI: 2.99 µM
[5]; read-out: pGI50 (converted)
  GI50: 1150 nM
[5]; [8]
  CC50: 7.76 µM
[5]; read-out: pTGI (converted)
  TGI: 3.02 µM
[6]; read-out: GI50
  GI50: 362 nM
[6]; [7]
  CC50: > 100 µM
[6]; read-out: TGI
  TGI: 1810 nM
[6]; read-out: pGI50 (converted)
  GI50: 363 nM
[6]; [8]
  CC50: > 100 µM
[6]; read-out: pTGI (converted)
  TGI: 1820 nM
